Bioassay records as filed in PubChem BioAssay.
In the library only some 2% were active in any assay of this set; here they are far more common.
TWEAK-Fn14 inh = inhibitors of TWEAK-Fn14 signaling, primary screen, luciferase reporter cells, uHTS. TWEAK-stimulated Fn14 reporter cells, luciferase luminescence, 8 h. inhibition, % at 10 µM. 360,000 tested, 2% active; in the data active = inhibition above about 50%
CaV13 ICDI inh = Disruptors of the CACNA1D IQ motif to Ca2+-dependent inactivation inhibitor domain association, primary screening, Förster resonance energy transfer in intact living …. HEK cells, CFP/YFP FRET ICDI-IQ, plate reader, 10 min; percent FRET-ratio fall versus neutral wells. inhibition, % at 12.3 µM. 340,000 tested, 0.098% active. AID 743397;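 active = mean replicate inhibition of at least 30% and at least 1% of replicates passing that level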
LGR2 inh = inhibitors of bursicon-induced LGR2 CRE-luciferase signal, primary screen, cell-based, HEK293, CRE-luciferase reporter, bursicon stimulation | Drosophila bursicon receptor LGR2 (rickets) | bursicon-stimulated, 4 h | inhibition, % at 9.99 µM | 380,000 tested, 0.35% active | AID 720647, 2013;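 active = drop in luminescence signal, shown as inhibition above about 50% in the replicate tests, limit read from the data, passing the limit was not always enough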;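 note: agonist challenge used bursicon conditioned medium at about half maximal strength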
TROY NFkB inh = inhibitors of TROY-driven NF-kB signaling, primary screen, Q293 LMP1-TROYcd cells, NF-kB luciferase, uHTS. Q293 LMP1-TROYcd NF-kB luciferase reporter, 4 h. inhibition, % at 10 µM. 360,000 tested, 0.98% active;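 active = compounds whose plate-normalised and pattern-corrected inhibition of the luciferase reporter signal at the single screening dose is 50% or more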
Xi reactivation = activators of inactive X chromosome reactivation, primary screen, imaging, XiGFP fibroblasts, GFP high-content imaging, set 2; AID 743238, 2013; XiGFP mouse fibroblasts, % GFP-positive cells imaging, 3 d; cells co-treated with 5-aza-dC sensitizer; scaled so ellipticine positive control = 100%; 360,000 tested, 0.055% active; activation, % at 7.58 µM;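 active = mean normalized replicate activation at least 10% and every replicate at or above 10%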
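System: 68-5-11 XiGFP fibroblast line; Timing: 3 days compound exposure; Compound dosing: one concentration, pinned; Benchmarks: positive control ellipticine, 6 µM final; Buffer or medium: DMEM containing 5-aza-dC.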
A number is an active result; ! = not active in a repeat.

For CCOC(=O)N1CCN(C(=O)c2ccc(Cn3c(=S)[nH]c4cc5c(cc4c3=O)OCO5)cc2)CC1 the results were TWEAK-Fn14 inh inactive, CaV13 ICDI inh inactive and TROY NFkB inh inactive.
Cc1onc(-c2ccccc2Cl)c1C(=O)Nc1ccccc1 was read as TWEAK-Fn14 inh inactive, LGR2 inh inactive and TROY NFkB inh inactive.
`O=C(O)c1cccc(Nc2ncnc3ccc(Br)cc23)c1` gave TWEAK-Fn14 inh inactive, CaV13 ICDI inh inactive, LGR2 inh inactive, TROY NFkB inh inactive and Xi reactivation inactive.
`CC(=O)Oc1ccc(C#C/C=C2\c3ccccc3C(=O)N2c2ccccc2)cc1` gave TWEAK-Fn14 inh 51 and TROY NFkB inh inactive.
CCC(C)Sc1cc(-c2nc3ccccn3c2NC2CCCCC2)ccc1OC (configuration not stated) was read as TWEAK-Fn14 inh inactive, CaV13 ICDI inh inactive, LGR2 inh 53!, TROY NFkB inh inactive and Xi reactivation inactive.
O=C(Cc1ccccn1)N1CC(=O)N2[C@H](CO)[C@H](c3ccc(-c4ccc(F)cc4)cc3)[C@H]2C1 was read as LGR2 inh inactive and Xi reactivation inactive.
CN(C)C(=O)c1cc(Cl)ccc1Sc1cc(Cl)ccc1Cl was read as TWEAK-Fn14 inh inactive, CaV13 ICDI inh inactive and TROY NFkB inh inactive.
`Cc1cc(C)c(C#N)c(SCc2cn3ccccc3n2)n1` gave TWEAK-Fn14 inh inactive, CaV13 ICDI inh inactive, LGR2 inh inactive, TROY NFkB inh 54 and Xi reactivation inactive.
For Nc1cccc(C#Cc2ccc3c(=O)c4ccccc4oc3c2)c1 the results were TWEAK-Fn14 inh inactive, CaV13 ICDI inh inactive, TROY NFkB inh inactive and Xi reactivation inactive.
`N#Cc1nc(-c2ccco2)oc1NCCc1ccccc1` gave TWEAK-Fn14 inh 61.
OCCCNc1ncnc2scc(-c3ccc(Cl)cc3)c12 was read as TWEAK-Fn14 inh 73, CaV13 ICDI inh inactive, LGR2 inh inactive, TROY NFkB inh inactive and Xi reactivation inactive.
Screening COc1ccc(N2CCN(C(=O)CSc3nnc4n3C(C)(C)Cc3ccccc3-4)CC2)cc1 returned TWEAK-Fn14 inh inactive, CaV13 ICDI inh inactive and TROY NFkB inh inactive.
For Nc1ncnc2c(C3OC(CO)C(O)C3O)c[nH]c12 (configuration not stated) the results were TWEAK-Fn14 inh 101, CaV13 ICDI inh inactive, LGR2 inh 101, TROY NFkB inh 71 and Xi reactivation inactive.
For Oc1[nH]c2ccccc2c1N=Nc1nc2ccccc2s1 the results were TWEAK-Fn14 inh inactive, CaV13 ICDI inh inactive and TROY NFkB inh inactive.
Screening CC(=O)n1cc(N(C(=O)CCl)c2ccccc2)c2ccccc21 returned TWEAK-Fn14 inh 66, CaV13 ICDI inh inactive, LGR2 inh inactive, TROY NFkB inh inactive and Xi reactivation inactive.
For COc1cc(SC)ccc1C(=O)Nc1cccc(C)n1 the results were TWEAK-Fn14 inh inactive, CaV13 ICDI inh inactive, LGR2 inh inactive, TROY NFkB inh inactive and Xi reactivation inactive.
`O=C(C1=C(Nc2ccccc2)c2ccccc2S(=O)(=O)N1)c1ccccc1` gave TWEAK-Fn14 inh 73.6, CaV13 ICDI inh inactive, TROY NFkB inh 55.3 and Xi reactivation inactive.
For Cc1cc(C)n2nc(C(=O)NCc3cccc(C(F)(F)F)c3)nc2n1 the results were TWEAK-Fn14 inh inactive, CaV13 ICDI inh inactive, LGR2 inh inactive, TROY NFkB inh 51.1 and Xi reactivation inactive.
For Cc1ccc(-c2onc(C)c2C)cc1S(=O)(=O)N1CCOc2ccccc21 the results were TWEAK-Fn14 inh 64, CaV13 ICDI inh inactive, LGR2 inh inactive, TROY NFkB inh inactive and Xi reactivation inactive.
N#C/C(=C\c1ccc(N2CCCCC2)o1)C(N)=O was read as TWEAK-Fn14 inh inactive, CaV13 ICDI inh inactive, LGR2 inh inactive, TROY NFkB inh inactive and Xi reactivation inactive.
For O=C(C[C@H]1CC[C@@H]2[C@H](COC[C@@H](O)CN2C(=O)c2ccncc2)O1)NC1Cc2ccccc2C1 the results were LGR2 inh inactive and Xi reactivation inactive.
For CCOc1ccc(/C=C2/SC(=S)N(CCC(=O)Nc3ccc(C(=O)O)cc3)C2=O)cc1 the results were TWEAK-Fn14 inh inactive, CaV13 ICDI inh inactive, LGR2 inh inactive, TROY NFkB inh inactive and Xi reactivation inactive.
`CCN(CC)S(=O)(=O)c1ccccc1/C=N\O` gave TWEAK-Fn14 inh 62, CaV13 ICDI inh inactive, LGR2 inh inactive and TROY NFkB inh inactive.
`O=C(Nc1ccc(OC(F)(F)F)cc1)Nc1cccc([N+](=O)[O-])c1` gave TWEAK-Fn14 inh 56.4, CaV13 ICDI inh inactive, LGR2 inh inactive, TROY NFkB inh inactive and Xi reactivation inactive.
`COc1cccc(CNC(=O)C2CCN(c3cnccn3)CC2)c1` gave TWEAK-Fn14 inh inactive, CaV13 ICDI inh inactive and TROY NFkB inh inactive.
For CN(C)C(=O)C[C@H]1C[C@H]2c3cc(NS(C)(=O)=O)ccc3O[C@H]2[C@H](CO)O1 the results were LGR2 inh inactive and Xi reactivation inactive.
For CCc1ccccc1NC(=O)CSc1nc2n[nH]c(C)c2c(=N)n1-c1ccc(OC)cc1 the results were TWEAK-Fn14 inh inactive, LGR2 inh inactive and TROY NFkB inh inactive.
For CC(C)C(=O)Nc1nc(-c2ccc(S(=O)(=O)N3CCOCC3)cc2)cs1 the results were TWEAK-Fn14 inh inactive, CaV13 ICDI inh inactive, LGR2 inh inactive, TROY NFkB inh inactive and Xi reactivation inactive.
`CCC(C)c1ccc2oc(-c3ccc(NC(=O)Cn4cnc5c(=O)n(C)c(=O)n(C)c54)cc3)nc2c1` (configuration not stated) gave TWEAK-Fn14 inh inactive, CaV13 ICDI inh inactive and TROY NFkB inh 64.
Cc1cccc(-n2ncc3c(N(CCO)CCO)ncnc32)c1 was read as TWEAK-Fn14 inh 88, CaV13 ICDI inh inactive, TROY NFkB inh inactive and Xi reactivation inactive.
Screening COc1ccccc1-c1nc(-c2ccccn2)no1 returned TWEAK-Fn14 inh 96, CaV13 ICDI inh inactive, LGR2 inh 78, TROY NFkB inh 66 and Xi reactivation inactive.
